In general, IC50 refers to the midpoint of a concentration-inhibition curve. A higher IC50 goes with weaker potency. Broadly, the MIC is the least concentration at which growth counts as inhibited. A low value points to a more susceptible organism. Broadly, the MFC is the smallest concentration meeting the test's criterion for killing the fungus. Low readings indicate greater fungicidal potency, high ones weaker fungicidal potency.

For series [1], the system named is Candida albicans. The series can be described thus: Antifungal activity against Candida albicans ATCC 10231 after 24 to 36 hrs by broth microdilution method. It counts as functional, organism-based. Summed up: (§1)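 CLSI broth microdilution against yeasts (M27-A3) and filamentous fungi (M38-A2). Read-outs: IC50 (concentration giving 50% growth inhibition), MIC, and MFC (minimum fungicidal concentration), all in μg/mL. Assay done twice in triplicate.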
For orientation: Dilution methods test growth across graded concentrations, often in twofold steps.

Series [2] has as its system Cryptococcus neoformans. The series can be described thus: Antifungal activity against Cryptococcus neoformans ATCC 34664 after 24 to 36 hrs by broth microdilution method. Format: functional, organism-based. Put shortly: as §1
The test system of series [3] is Candida albicans. The series is described as follows: Antifungal activity against Candida albicans ATCC 10231 after 72 hrs by broth microdilution method. The note with it: ATCC 10231, 72 h. Format: functional. Summed up: as §1
Series [4] concerns Aspergillus niger. The series can be described thus: Antifungal activity against Aspergillus niger ATCC 10578 after 72 hrs by broth microdilution method. It counts as functional. The note with it: ATCC 10578, 72 h. Summed up:
as §1

In series [5] the test system is Candida albicans. The series can be described thus: Antifungal activity against Candida albicans ATCC 24433 after 72 hrs by broth microdilution method. Format: functional. The note with it: ATCC 24433, 72 h. Summed up:
as §1

Series [6] has as its system Nakaseomyces glabratus. The series is described as follows: Antifungal activity against Candida glabrata NCYC 388 after 72 hrs by broth microdilution method. Conditions: NCYC 388, 72 h. Format: functional. Summed up:
as §1

Series [7] deals with Candida albicans. The series can be described thus: Antifungal activity against Candida albicans ATCC 24433 after 24 to 36 hrs by broth microdilution method. It counts as functional, organism-based. Put shortly: as §1
In series [8] the test system is Nakaseomyces glabratus. The series is described as follows: Antifungal activity against Candida glabrata NCYC 388 after 24 to 36 hrs by broth microdilution method. It counts as functional, organism-based. Summed up:
as §1

For series [9], the system named is Candida tropicalis. The series can be described thus: Antifungal activity against Candida tropicalis ATCC 750 after 24 to 36 hrs by broth microdilution method. Format: functional, organism-based. Put shortly:
as §1

Series [10] has as its system Candida tropicalis. The series can be described thus: Antifungal activity against Candida tropicalis ATCC 750 after 72 hrs by broth microdilution method. It counts as functional. The note with it: ATCC 750, 72 h. Put shortly:
as §1

Series [11] is described as follows: Toxicity in human RBC assessed as hemolysis upto 128 ug/ml. Conditions: erythrocyte. It counts as cell-based.
In series [12] the test system is Cryptococcus neoformans. The series is described as follows: Antifungal activity against Cryptococcus neoformans ATCC 34664 after 72 hrs by broth microdilution method. Format: functional. The note with it: ATCC 34664, 72 h. Summed up: as §1
In series [13] the test system is Aspergillus niger. The series can be described thus: Antifungal activity against Aspergillus niger ATCC 10578 after 48 hrs by broth microdilution method. The note with it: ATCC 10578, 48 h. It counts as functional, organism-based. Summed up:
as §1

Molecules are shown by their SMILES. Values after ≈ are worked out from the molar mass of the structure shown.

Regarding `CC(Cc1ccc([Si](C)(C)C)cc1)CN1CCSCC1` (configuration not stated), the IC50 in the series on Candida albicans [1] amounted to 0.5 µg/mL (≈ 1.63 µM); with Cryptococcus neoformans [2] it was 0.8 µg/mL (≈ 2.6 µM); with Candida albicans [7], 0.245 µg/mL (≈ 0.797 µM); with Nakaseomyces glabratus [8], 0.25 µg/mL (≈ 0.813 µM); in the series with Candida tropicalis [9], 0.25 µg/mL (≈ 0.813 µM); in the series on Aspergillus niger [13] it was 1 µg/mL (≈ 3.25 µM). The MIC in the series on Candida albicans [1] is 1 µg/mL (≈ 3.25 µM); in the series with Cryptococcus neoformans [2], 2 µg/mL (≈ 6.5 µM); with Candida albicans [7] it was 1 µg/mL (≈ 3.25 µM); with Nakaseomyces glabratus [8] it was 0.5 µg/mL (≈ 1.63 µM); against Candida tropicalis [9], 2 µg/mL (≈ 6.5 µM); with Aspergillus niger [13] it was 2 µg/mL (≈ 6.5 µM). Besides, the MFC is 2 µg/mL (≈ 6.5 µM) with Candida albicans [3]; over 256 µg/mL against Aspergillus niger [4]; 8 µg/mL (≈ 26 µM) in the series with Candida albicans [5]; 8 µg/mL (≈ 26 µM) against Nakaseomyces glabratus [6]; over 256 µg/mL with Candida tropicalis [10]; 64 µg/mL (≈ 208 µM) against Cryptococcus neoformans [12]. Further, the Activity result in [11] is given as “Non-toxic”.
Regarding `CC(Cc1ccc([Si](C)(C)C)cc1)CN1CCCCC1` (configuration not stated), the IC50 stood at 0.11 µg/mL (≈ 0.38 µM) in the series with Candida albicans [1]; 0.0625 µg/mL (≈ 0.216 µM) with Cryptococcus neoformans [2]; 0.12 µg/mL (≈ 0.414 µM) in the series on Candida albicans [7]; 0.035 µg/mL (≈ 0.121 µM) in the series with Nakaseomyces glabratus [8]; 1 µg/mL (≈ 3.45 µM) in the series on Candida tropicalis [9]; 41.2 µg/mL (≈ 142 µM) in the series with Aspergillus niger [13]. The minimum inhibitory concentration (MIC) in the series on Candida albicans [1] amounted to 0.25 µg/mL (≈ 0.863 µM); against Cryptococcus neoformans [2], 0.125 µg/mL (≈ 0.432 µM); in the series on Candida albicans [7], 0.25 µg/mL (≈ 0.863 µM); against Nakaseomyces glabratus [8], 0.125 µg/mL (≈ 0.432 µM); against Candida tropicalis [9] it was 4 µg/mL (≈ 13.8 µM); with Aspergillus niger [13], 64 µg/mL (≈ 221 µM). Besides, the MFC worked out at 32 µg/mL (≈ 111 µM) against Candida albicans [3]; 128 µg/mL (≈ 442 µM) in the series with Aspergillus niger [4]; 2 µg/mL (≈ 6.91 µM) against Candida albicans [5]; 8 µg/mL (≈ 27.6 µM) in the series on Nakaseomyces glabratus [6]; 64 µg/mL (≈ 221 µM) in the series with Candida tropicalis [10]; 8 µg/mL (≈ 27.6 µM) in the series on Cryptococcus neoformans [12]. Further, the Activity result in series [11] is recorded as “Non-toxic”.
Regarding `CC(Cc1ccc([Si](C)(C)C)cc1)CN1CCCC1` (configuration not stated), the 50% inhibitory concentration (IC50) is 0.31 µg/mL (≈ 1.13 µM) with Candida albicans [1]; 0.25 µg/mL (≈ 0.907 µM) in the series on Cryptococcus neoformans [2]; 0.97 µg/mL (≈ 3.52 µM) with Candida albicans [7]; 0.319 µg/mL (≈ 1.16 µM) in the series with Nakaseomyces glabratus [8]; 2.76 µg/mL (≈ 10 µM) in the series on Candida tropicalis [9]; 50.1 µg/mL (≈ 182 µM) in the series on Aspergillus niger [13]. The MIC in the series with Candida albicans [1] worked out at 0.5 µg/mL (≈ 1.81 µM); against Cryptococcus neoformans [2], 1 µg/mL (≈ 3.63 µM); against Candida albicans [7], 2 µg/mL (≈ 7.26 µM); against Nakaseomyces glabratus [8], 1 µg/mL (≈ 3.63 µM); with Candida tropicalis [9], 16 µg/mL (≈ 58.1 µM); against Aspergillus niger [13], 64 µg/mL (≈ 232 µM). The MFC against Candida albicans [3] was 2 µg/mL (≈ 7.26 µM); with Aspergillus niger [4], 256 µg/mL (≈ 929 µM); in the series on Candida albicans [5], 8 µg/mL (≈ 29 µM); in the series with Nakaseomyces glabratus [6], 32 µg/mL (≈ 116 µM); in the series on Candida tropicalis [10], 128 µg/mL (≈ 465 µM); in the series with Cryptococcus neoformans [12], 4 µg/mL (≈ 14.5 µM).
As to `CC(Cc1ccc(C(C)(C)C)cc1)CN1CC[Si](C)(C)CC1` (configuration not stated), the IC50 with Candida albicans [1] turned out to be 0.31 µg/mL (≈ 0.976 µM); in the series with Cryptococcus neoformans [2], 0.875 µg/mL (≈ 2.76 µM); in the series on Candida albicans [7] it was 1.85 µg/mL (≈ 5.83 µM); in the series with Nakaseomyces glabratus [8] it was 1.52 µg/mL (≈ 4.79 µM); in the series with Candida tropicalis [9], 16 µg/mL (≈ 50.4 µM); in the series with Aspergillus niger [13], 13.8 µg/mL (≈ 43.5 µM). The MIC against Candida albicans [1] worked out at 0.5 µg/mL (≈ 1.57 µM); with Cryptococcus neoformans [2] it was 2 µg/mL (≈ 6.3 µM); with Candida albicans [7] it was 4 µg/mL (≈ 12.6 µM); in the series with Nakaseomyces glabratus [8], 4 µg/mL (≈ 12.6 µM); against Candida tropicalis [9], 64 µg/mL (≈ 202 µM); with Aspergillus niger [13] it was 32 µg/mL (≈ 101 µM). The MFC with Candida albicans [3] stood at 0.5 µg/mL (≈ 1.57 µM); against Aspergillus niger [4] it was 64 µg/mL (≈ 202 µM); against Candida albicans [5], 8 µg/mL (≈ 25.2 µM); in the series on Nakaseomyces glabratus [6], 8 µg/mL (≈ 25.2 µM); against Candida tropicalis [10] it was 64 µg/mL (≈ 202 µM); against Cryptococcus neoformans [12], 4 µg/mL (≈ 12.6 µM). Besides, the Activity entry in series [11] is “Non-toxic”.
Turning to `CC(Cc1ccc(C(C)(C)C)cc1)CN1C[C@@H](C)O[C@@H](C)C1` (some centres not stated) [FENPROPIMORPH], the IC50 in the series on Candida albicans [1] worked out at 0.833 µg/mL (≈ 2.74 µM); with Cryptococcus neoformans [2], 0.25 µg/mL (≈ 0.824 µM); with Candida albicans [7] it was 0.21 µg/mL (≈ 0.692 µM); in the series on Nakaseomyces glabratus [8] it was 0.25 µg/mL (≈ 0.824 µM); in the series on Candida tropicalis [9], 0.125 µg/mL (≈ 0.412 µM); with Aspergillus niger [13] it was 1 µg/mL (≈ 3.3 µM). Also, the MIC came out at 2 µg/mL (≈ 6.59 µM) in the series with Candida albicans [1]; 1 µg/mL (≈ 3.3 µM) with Cryptococcus neoformans [2]; 0.5 µg/mL (≈ 1.65 µM) with Candida albicans [7]; 1 µg/mL (≈ 3.3 µM) against Nakaseomyces glabratus [8]; 2 µg/mL (≈ 6.59 µM) in the series with Candida tropicalis [9]; 4 µg/mL (≈ 13.2 µM) in the series on Aspergillus niger [13]. The MFC with Candida albicans [3] was 2 µg/mL (≈ 6.59 µM); in the series on Aspergillus niger [4], over 256 µg/mL; with Candida albicans [5], 4 µg/mL (≈ 13.2 µM); against Nakaseomyces glabratus [6], 128 µg/mL (≈ 422 µM); against Candida tropicalis [10] it was over 256 µg/mL; in the series with Cryptococcus neoformans [12], 64 µg/mL (≈ 211 µM). Besides, the Activity result in [11] is “Non-toxic”.
Take `OC(Cn1cncn1)(Cn1cncn1)c1ccc(F)cc1F` [FLUCONAZOLE]: the IC50 was 4.21 µg/mL (≈ 13.7 µM) in the series on Candida albicans [1]; 4.6 µg/mL (≈ 15 µM) in the series with Cryptococcus neoformans [2]; 0.73 µg/mL (≈ 2.38 µM) in the series on Candida albicans [7]; 16 µg/mL (≈ 52.2 µM) with Nakaseomyces glabratus [8]; 64 µg/mL (≈ 209 µM) in the series with Candida tropicalis [9]; over 256 µg/mL with Aspergillus niger [13]. The MIC against Candida albicans [1] was 8 µg/mL (≈ 26.1 µM); against Cryptococcus neoformans [2], 32 µg/mL (≈ 104 µM); against Candida albicans [7], 2 µg/mL (≈ 6.53 µM); against Nakaseomyces glabratus [8], 128 µg/mL (≈ 418 µM); in the series with Candida tropicalis [9] it was over 256 µg/mL; in the series with Aspergillus niger [13], over 256 µg/mL. The MFC is 16 µg/mL (≈ 52.2 µM) in the series on Candida albicans [3]; over 256 µg/mL against Aspergillus niger [4]; 4 µg/mL (≈ 13.1 µM) against Candida albicans [5]; over 256 µg/mL in the series on Nakaseomyces glabratus [6]; over 256 µg/mL in the series on Candida tropicalis [10]; over 256 µg/mL in the series on Cryptococcus neoformans [12].

Source of the values: ChEMBL document CHEMBL3751707, “Silicon Incorporated Morpholine Antifungals: Design, Synthesis, and Biological Evaluation” (ACS Med Chem Lett, 2015).
